From ChEMBL document CHEMBL1140237, “6-(2-Phenylethyl)nicotine: a novel nicotinic cholinergic receptor ligand” (Bioorg Med Chem Lett, 2005)
Calls of active or inactive are those of the source. The rule behind the calls is not given here.

Columns and labels:
[1] = biological target: Neuronal acetylcholine receptor; alpha4/beta4 (Rattus norvegicus, UniProt P09483+P12392); assay: Binding affinity for rat Nicotinic acetylcholine receptor alpha4-beta4; assay type: protein-complex assay
Summary of the method: (§1)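 Binding run by the NIMH Psychoactive Drug Screening Program under standard protocols, using cloned rat receptor preparations.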

[2] = biological target: T1, Neuronal acetylcholine receptor; alpha4/beta2 (Rattus norvegicus, UniProt P09483+P12390); assay: Inhibition of [3H](-)-nicotine binding to rat brain (minus cerebellum) Nicotinic acetylcholine receptor alpha4-beta2; assay type: tissue-based
Summary of the method: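 Rat brain homogenate with cerebellum removed, labelled with [3H](-)nicotine. IC50 taken from a plot of log concentration against percent displacement, then converted to Ki. At least triplicate.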

[3] = biological target: T1, Neuronal acetylcholine receptor; alpha4/beta2; assay: Inhibition of [3H]epibatidine binding to rat Nicotinic acetylcholine receptor alpha4-beta2; assay type: protein-complex assay
[4] = tested on: Mus musculus; assay: Percent of maximal possible antinociceptive effect at 15 mg/kg dose; failed to produce effect; assay type: functional
[5] = biological target: Neuronal acetylcholine receptor; alpha2/beta4 (Rattus norvegicus, UniProt P12389+P12392); assay: Binding affinity for rat Nicotinic acetylcholine receptor alpha2-beta4; assay type: protein-complex assay; summary of the method: as §1
[6] = biological target: Neuronal acetylcholine receptor; alpha3/beta2 (Rattus norvegicus, UniProt P04757+P12390); assay: Binding affinity for rat Nicotinic acetylcholine receptor alpha3-beta2; assay type: protein-complex assay; summary of the method: as §1
[7] = tested on: Mus musculus; assay: Nicotine-like action of the compound tested in mouse in spontaneous activity assay at 15 mg/kg sc dose; NA = Not active; assay type: functional, organism-based; parameters: dose 15 mg/kg
Summary of the method: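 Male ICR mice (20–25 g), at least six per dose, given compound or 0.9% saline sc. Placed in individual photocell activity cages 5 min after injection. Beam interruptions counted over the next 10 min.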

[8] = tested on: Mus musculus; assay: Nicotine-like action of the compound tested in mouse in hypothermia assay at 15 mg/kg sc dose; NA = Not active; assay type: functional, organism-based; parameters: dose 15 mg/kg
Summary of the method: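 Male ICR mice (20–25 g), at least six per dose, given compound or saline sc. Rectal temperature read by thermistor probe inserted 24 mm, just before and 30 min after injection.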

[9] = biological target: Neuronal acetylcholine receptor; alpha3/beta4 (Rattus norvegicus, UniProt P04757+P12392); assay: Binding affinity for rat Nicotinic acetylcholine receptor alpha3-beta4; assay type: protein-complex assay; summary of the method: as §1
[10] = biological target: Neuronal acetylcholine receptor; alpha2/beta2 (Rattus norvegicus, UniProt P12389+P12390); assay: Binding affinity for rat Nicotinic acetylcholine receptor alpha2-beta2; assay type: protein-complex assay; summary of the method: as §1
Neuronal acetylcholine receptor; alpha2/beta2, sequence (P12389 whole entry): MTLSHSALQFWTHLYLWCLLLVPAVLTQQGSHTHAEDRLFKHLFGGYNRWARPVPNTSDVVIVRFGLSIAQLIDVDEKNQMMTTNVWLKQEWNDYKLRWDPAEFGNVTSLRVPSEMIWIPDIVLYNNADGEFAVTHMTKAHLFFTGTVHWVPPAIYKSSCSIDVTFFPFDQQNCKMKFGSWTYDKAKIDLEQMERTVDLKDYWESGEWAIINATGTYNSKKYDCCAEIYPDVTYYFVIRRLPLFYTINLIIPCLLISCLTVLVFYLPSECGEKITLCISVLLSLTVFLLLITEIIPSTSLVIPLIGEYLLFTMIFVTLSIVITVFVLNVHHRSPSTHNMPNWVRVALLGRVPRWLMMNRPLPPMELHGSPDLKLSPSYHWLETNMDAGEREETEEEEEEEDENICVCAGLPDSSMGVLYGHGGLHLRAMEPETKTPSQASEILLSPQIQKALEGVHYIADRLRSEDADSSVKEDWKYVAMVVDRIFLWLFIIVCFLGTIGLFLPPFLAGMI
Neuronal acetylcholine receptor; alpha2/beta2, sequence (P12390 whole entry): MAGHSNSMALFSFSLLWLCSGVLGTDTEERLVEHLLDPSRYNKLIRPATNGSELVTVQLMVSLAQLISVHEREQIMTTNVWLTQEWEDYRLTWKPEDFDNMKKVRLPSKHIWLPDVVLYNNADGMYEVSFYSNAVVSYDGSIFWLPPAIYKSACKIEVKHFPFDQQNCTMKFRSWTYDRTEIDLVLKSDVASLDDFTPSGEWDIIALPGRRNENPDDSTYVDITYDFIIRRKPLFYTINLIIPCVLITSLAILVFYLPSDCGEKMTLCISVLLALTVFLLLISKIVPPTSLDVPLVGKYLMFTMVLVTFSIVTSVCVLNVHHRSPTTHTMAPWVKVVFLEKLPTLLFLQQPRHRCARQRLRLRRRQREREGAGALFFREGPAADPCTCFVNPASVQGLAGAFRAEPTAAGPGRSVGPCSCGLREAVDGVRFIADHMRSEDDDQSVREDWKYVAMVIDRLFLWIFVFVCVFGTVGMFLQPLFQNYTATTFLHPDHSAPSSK

T1 sequence (P09483 whole entry): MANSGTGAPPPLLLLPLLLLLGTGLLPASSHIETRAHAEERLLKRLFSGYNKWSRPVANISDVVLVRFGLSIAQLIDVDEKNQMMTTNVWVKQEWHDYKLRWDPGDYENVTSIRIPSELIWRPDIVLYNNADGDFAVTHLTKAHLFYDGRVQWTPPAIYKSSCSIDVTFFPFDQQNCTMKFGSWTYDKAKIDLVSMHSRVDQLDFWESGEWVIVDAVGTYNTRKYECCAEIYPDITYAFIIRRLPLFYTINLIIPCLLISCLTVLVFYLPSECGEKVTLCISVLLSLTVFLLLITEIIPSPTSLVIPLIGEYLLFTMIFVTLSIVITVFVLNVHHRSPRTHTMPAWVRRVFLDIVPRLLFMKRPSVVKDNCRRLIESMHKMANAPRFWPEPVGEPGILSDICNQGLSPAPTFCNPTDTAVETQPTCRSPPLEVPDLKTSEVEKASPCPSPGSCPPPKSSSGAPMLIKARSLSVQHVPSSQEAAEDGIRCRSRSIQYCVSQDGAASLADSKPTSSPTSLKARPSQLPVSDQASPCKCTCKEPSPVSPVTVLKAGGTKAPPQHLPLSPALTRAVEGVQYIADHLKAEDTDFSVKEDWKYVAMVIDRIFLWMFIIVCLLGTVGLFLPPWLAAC
T1 sequence (P12390 whole entry): as the sequence (P12390 whole entry) above
Neuronal acetylcholine receptor; alpha3/beta2, sequence (P04757 whole entry): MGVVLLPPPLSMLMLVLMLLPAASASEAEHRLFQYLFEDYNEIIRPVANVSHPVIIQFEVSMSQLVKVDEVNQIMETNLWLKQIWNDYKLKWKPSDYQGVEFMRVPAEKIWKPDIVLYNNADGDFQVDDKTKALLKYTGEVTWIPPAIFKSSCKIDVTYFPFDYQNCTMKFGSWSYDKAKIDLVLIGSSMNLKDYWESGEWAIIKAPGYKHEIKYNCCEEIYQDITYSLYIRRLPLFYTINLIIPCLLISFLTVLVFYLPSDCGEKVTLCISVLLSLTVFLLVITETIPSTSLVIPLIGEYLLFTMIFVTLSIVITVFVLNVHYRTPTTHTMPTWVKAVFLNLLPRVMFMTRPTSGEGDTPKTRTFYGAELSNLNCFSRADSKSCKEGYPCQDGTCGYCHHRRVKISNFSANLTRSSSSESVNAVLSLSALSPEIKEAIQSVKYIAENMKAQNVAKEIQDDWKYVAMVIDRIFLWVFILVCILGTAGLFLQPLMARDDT
Neuronal acetylcholine receptor; alpha3/beta2, sequence (P12390 whole entry): as the sequence (P12390 whole entry) above
Neuronal acetylcholine receptor; alpha3/beta4, sequence (P04757 whole entry): as the sequence (P04757 whole entry) above
Neuronal acetylcholine receptor; alpha3/beta4, sequence (P12392 whole entry): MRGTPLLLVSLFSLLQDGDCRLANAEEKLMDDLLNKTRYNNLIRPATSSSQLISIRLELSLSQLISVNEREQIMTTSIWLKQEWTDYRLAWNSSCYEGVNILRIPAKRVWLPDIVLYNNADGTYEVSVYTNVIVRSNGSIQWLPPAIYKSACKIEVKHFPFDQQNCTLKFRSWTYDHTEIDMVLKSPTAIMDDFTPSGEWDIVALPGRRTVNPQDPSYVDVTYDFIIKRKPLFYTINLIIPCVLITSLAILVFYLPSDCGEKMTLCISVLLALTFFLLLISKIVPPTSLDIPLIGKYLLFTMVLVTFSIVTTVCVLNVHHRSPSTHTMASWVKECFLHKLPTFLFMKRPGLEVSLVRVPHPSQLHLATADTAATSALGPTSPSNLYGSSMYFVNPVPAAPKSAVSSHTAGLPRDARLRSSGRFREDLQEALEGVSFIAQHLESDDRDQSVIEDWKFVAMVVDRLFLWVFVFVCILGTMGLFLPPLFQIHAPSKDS
Neuronal acetylcholine receptor; alpha4/beta4, sequence (P09483 whole entry): as the sequence (P09483 whole entry) above
Neuronal acetylcholine receptor; alpha4/beta4, sequence (P12392 whole entry): as the sequence (P12392 whole entry) above
Neuronal acetylcholine receptor; alpha2/beta4, sequence (P12389 whole entry): as the sequence (P12389 whole entry) above
Neuronal acetylcholine receptor; alpha2/beta4, sequence (P12392 whole entry): as the sequence (P12392 whole entry) above

Structure (SMILES) | Ki [2] [nM] | also measured
CN1CCCC1c1ccc(CCc2ccccc2)nc1 (stereo not given) | 15 | Ki [1]: 400 nM; Ki [3]: 200 nM; MPE [4]: 2%; Ki [5]: 1200 nM; Ki [6]: 2000 nM; Activity [7]: inactive; Activity [8]: inactive; Ki [9]: 4600 nM; Ki [10]: 490 nM
CN1CCCC1c1ccc(CCCc2ccccc2)nc1 (single isomer, unassigned; (-)) | 72 | 
COc1ccc(CCc2ccc(C3CCCN3C)cn2)cc1 (stereo not given) | 10 | 
CN1CCCC1c1ccc(CC(O)c2ccccc2)nc1 (stereo not given) | 275 | 
CCN(C)CCc1ccc(CCc2ccccc2)nc1 | > 10000 | 
CN1CCCC1c1ccc(CCCc2ccccc2)nc1 (single isomer, unassigned; (+)) | > 10000 | 
CCc1ccc(C2CCCN2C)cn1 (stereo not given) | 5.6 | 
CN1CCCC1c1ccc(C(=O)O)nc1 (stereo not given) | > 10000 | 
CN1CCCC1c1ccc(CCc2ccc(Cl)cc2)nc1 (stereo not given) | 40 | 
CN1CCCC1c1ccc(/C=C/c2ccccc2)nc1 (stereo not given) | 350 | 
CCCc1ccc(C2CCCN2C)cn1 (stereo not given) | 17 | 
